The list is not random: actives were taken first. Their share in the collection is about 3%.
PfG6PD inh: PfG6PD enzyme inhibitors, primary screen, biochemical, fluorescence intensity, uHTS; glucose-6-phosphate dehydrogenase-6-phosphogluconolactonase (Plasmodium falciparum 3D7); PfGluPho enzyme, NADPH resazurin-diaphorase fluorescence; inhibition, % at 20 µM; 350,000 tested, 0.78% active; AID 504690, 2011;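 active = inhibition reaching at least a set limit at 20 µM in the primary screen, cut at about 59% in these data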;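 also: 0% = DMSO wells with substrate and 100% = DMSO wells lacking glucose-6-phosphate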
Beta2AR agonist: beta2AR agonists driving receptor internalization, primary screen, cell-based, FAP fluorogen, flow cytometry. Am2.2-beta2AR cells. response, % (no concentration beside the values). 340,000 tested, 0.43% active;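 active = response above a set limit, near 3 SD of response in nonfluorescent compounds, cut at about 42% in these data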
MC4R ag barr: MC4R agonists recruiting beta-arrestin, primary screen, cell-based, luminescence, agonist arm of biased-ligand search; 360,000 tested, 0.98% active; activation, % at 8.9 µM; Melanocortin receptor 4 (Homo sapiens), P32245; U2OS MC4R beta-arrestin complementation; percent of melanotan II response, DMSO zero;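 active = activation above a per-plate cutoff, the mean activation of sample wells on that plate plus 3 SD, cut at about 8% in these data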
MC4R antag cAMP: MC4R antagonists of cAMP signaling, primary screen, cell-based, TR-FRET, antagonist arm of biased-ligand search; inhibition, % at 6.5 µM; 360,000 tested, 0.48% active; AID 540295, 2011; MC4R-expressing cells, MTII-stimulated cAMP, LANCE TR-FRET;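 active = inhibition above its plate's cutoff, the mean of tested wells on that plate plus 3 SD, cut at about 29% in these data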;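 also: 0% = Melanotan II alone and 100% = Melanotan II plus saturating MCL0020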
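Material: U2OS-MC4R stable cell line | Reagent: Melanotan II challenge after compound preincubation | Doses: One concentration, 6.5 µM nominal | Incubation: 30-min compound preincubation, 1-h Melanotan II challenge, 1-h detection, room temperature | Signal: TR-FRET cAMP assay | Replicates: One well per compound, no replicates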
ABHD5 PLIN5 PPI: ABHD5-PLIN5 interaction inhibitors, primary screen, cell lysate, split luciferase complementation, luminescence. Perilipin-5 (Homo sapiens) + 1-acylglycerol-3-phosphate O-acyltransferase ABHD5 (Homo …. Split G. princeps luciferase complementation, 4 h. inhibition, % at 4 µM. 360,000 tested, 0.78% active;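 active = inhibition above the mean inhibition across every tested compound plus 3 SD, cut at about 22% in these data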;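 also: 0% = DMSO only wells and the 100% control is not disclosed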
PfG6PD confirm: PfG6PD inhibitors, hit retest, confirmation, biochemical, fluorescence intensity, single concentration. shares compounds with PfG6PD inh. recombinant PfGluPho, NADPH-diaphorase-resazurin fluorescence. inhibition, % at 20 µM. 2,400 tested, 34% active;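 active = inhibition of at least 50% at 20 µM in any single replicate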;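 also: 0% = DMSO with substrate and 100% = DMSO lacking glucose-6-phosphate substrate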
Diaph ctr 10uM: diaphorase inhibitors and chemical oxidizers, confirmation, counter-screen for P. falciparum G6PD inhibitor project, biochemical, fluorescence intensity, 10 µM NADPH; diaphorase-coupled resazurin reduction, NADPH 10 uM; shares compounds with PfG6PD inh; 820 tested, 39% active; inhibition, % at 20 µM;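 active = average inhibition reaching 50% or more with the compound at 20 µM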;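 also: resorufin red fluorescence formed as diaphorase reduces resazurin using NADPH; 0% = DMSO with enzyme and 100% = DMSO without enzyme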
Diaphorase 30uM: diaphorase inhibitors and chemical oxidizers, confirmation, counter-screen for P. falciparum G6PD inhibitor project, biochemical, fluorescence intensity, 30 µM NADPH. shares compounds with PfG6PD inh. Diaphorase/resazurin coupled assay, resorufin fluorescence. inhibition, % at 20 µM. 820 tested, 29% active;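 active = inhibition averaging 50% or more, tested at 20 µM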;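 also: 0% = DMSO with enzyme and 100% = DMSO wells lacking diaphorase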
Active calls of the source: *; nt = no result given; ! = a repeat was not active.

SMILES | PfG6PD inh | Beta2AR agonist | MC4R ag barr | MC4R antag cAMP | ABHD5 PLIN5 PPI | PfG6PD confirm | Diaph ctr 10uM | Diaphorase 30uM
COC(=O)c1ccc2nc(-c3ccc(F)cc3)c(Cc3ccccc3C(F)(F)F)n2c1 | nt | nt | nt | nt | -4 | nt | nt | nt
C/C(=N\Nc1ccc([N+](=O)[O-])cc1)c1cccc(N)c1 | 111* | 2 | -3 | -3 | 11 | 41 | nt | nt
N=c1n(CCN2CCOCC2)c2ccccc2n1CC(=O)c1cccc([N+](=O)[O-])c1 | 75* | -14 | 5 | 6 | 8 | -6 | nt | nt
CC(C)(C)OC(=O)C[C@H]1C/C=C\C[C@H](CC(=O)N[C@@H](CO)Cc2ccccc2)C(=O)N[C@H](C(C)(C)C)COC1=O | 15 | 3 | -1 | 6 | -5 | nt | nt | nt
C=CCc1c(C)nc(C)nc1N/N=C/c1ccccc1O | 68* | 18 | -1 | -2 | 3 | 5 | nt | nt
C/C(Cn1nnc([N+](=O)[O-])n1)=N\NC(=O)c1ccc(O)cc1O | 49 | 10 | -1 | -3 | -1 | 67* | 23 | 31
O=c1c2ccccc2sn1-c1ccccc1 | 112* | -20 | 0 | -7 | 111* | 114* | -4 | -16
C[c-]1[c-](C)[c-](C)[c-](C)[c-]1C.[Fe].c1cc2nccc(N3CCCC3)[c-]2c1 (centres undefined) | 85* | 19 | -1 | 1 | 11 | 66*! | 15 | 11
Cc1ccc(NC(=O)CCCn2nc(C)c3c(C)n(-c4ccccc4)nc3c2=O)cc1C | 64* | -4 | -1 | 3 | -8 | 27 | nt | nt
COc1ccnc2c1c(=O)n(Cc1ccc(Cl)cc1Cl)c(=O)n2C | 3 | -5 | 0 | 2 | -7 | nt | nt | nt
N#CC(CCc1ccccc1[N+](=O)[O-])(CCc1ccccc1[N+](=O)[O-])C(N)=O | 14 | 6 | 0 | -2 | -5 | nt | nt | nt
COc1cc(/C=N/n2cc(-c3ccccc3)[nH]c2=S)cc(OC)c1O | 61* | -4 | -3 | 14 | 2 | 52* | -35 | -31
O=C1NC(C(=O)O)=CC(c2ccc([N+](=O)[O-])cc2)N1 (centres undefined) | 65* | 8 | -2 | -2 | -1 | 18 | nt | nt
Cc1cc(Cl)ccc1OCCCC(=O)N/N=C/c1cccc([N+](=O)[O-])c1 | 112* | -7 | -1 | 20 | 6 | 94* | 81* | 57*
CC(C)[C@H](NC(=O)c1ccccc1)C(=O)OCC(=O)Nc1sccc1C(N)=O | 6 | 8 | -1 | 0 | -1 | nt | nt | nt
COc1ccccc1CN1C(=O)c2ccccc2C1C(=O)NC1CCC(C)CC1 (centres undefined) | -22 | -9 | -2 | 14 | -1 | nt | nt | nt
Cn1nc([N+](=O)[O-])c2c(-c3nc4ccccc4s3)c(N)n(C3CCCCC3)c2c1=O | 77* | 18 | 1 | 1 | -5 | -3 | nt | nt
COc1ccc(NC(=O)c2oc3ccccc3c2CSC)cn1 | 73* | 23 | 0 | -2 | -2 | 29 | nt | nt
CN=c1sc2c(n1C)C(=O)c1ccccc1C2=O | 72* | -6 | -2 | -10 | -10 | 18 | nt | nt
COc1ccc(/C=C/C(=O)O)cc1S(=O)(=O)NCc1ccco1 | -7 | -6 | 4 | -4 | 10 | nt | nt | nt
